Screening data deposited in PubChem by several laboratories.
This is one part of a sample in which hits are shown more often than they occur.
CHOP inhibitor: CHOP inhibition in unfolded protein response. 220,000 tested, 3.8% active. inhibition, % at 10 µM. CHO-K1 CHOP-promoter luciferase, tunicamycin-induced, 15-18 h;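 active = compounds that reduced the stress-induced luciferase reporter signal by more than about 70% of percent inhibition, limit read from the data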;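 also: 0% = tunicamycin plus vehicle and 100% = wells without tunicamycin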
CHOP UPR activ: apoptotic UPR (CHOP) activation. CHO-CHOP luciferase reporter, luminescence; percent of tunicamycin response over DMSO baseline. activation, % at 10 µM. 330,000 tested, 0.34% active. AID 449763;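 active = at 10 µM dose, activation of 40% or more, normalized to positive control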;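 also: 100% = tunicamycin at 10 µg/mL and 0% = DMSO alone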
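Dosing – one dose, 10 µM in 0.5% DMSO · System – CHO-CHOP cells, stable luciferase reporter of PERK-eIF2a-CHOP signalling · Input – 500 cells/well · Control set – tunicamycin 10 µg/mL final as positive, DMSO-only wells as negative · Timing – 6 h compound treatment, 37 °C · Measure – % activation vs tunicamycin · Technique – luminescence read with Steady-Glo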
Bfl-1 A1 inh: inhibitors of the anti-apoptotic protein A1, read as caspase activation; 330,000 tested, 0.066% active; MEF A1-2A-BIM cells, Caspase-Glo 3/7 luminescence, 3 h; percent of clofoctol response, vehicle zero; AID 2462; caspase activation, % (test concentration not listed);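 active = over half of replicate activation scores above 10%, or exactly half above 10 with the replicate mean above 10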
UPR XBP1 act: activators of adaptive arm of unfolded protein response (XBP1); CHO-XBP1 luciferase reporter, IRE1-XBP1 UPR activation, luminescence; percent of tunicamycin response, DMSO as zero; 330,000 tested, 0.33% active; AID 463104; activation, % at 20 µM;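 active = versus positive control, 20 µM dose yields 30% or more activation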;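 also: 100% = tunicamycin at 10 µg/mL and 0% = DMSO only wells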
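Material: IRE1-XBP1 luciferase reporter CHO line / Quantity: one thousand reporter cells per well / Buffer or medium: F12 with 10% serum / Compound: 20 µM single concentration, DMSO 1% / Times: 6 h treatment, 37 °C / Detection: Steady-Glo luciferase glow luminescence, 10 min after reagent addition / Benchmarks: tunicamycin high, DMSO low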
* = called active by the depositor; . = no result given.

SMILES	CHOP inhibitor	CHOP UPR activ	Bfl-1 A1 inh	UPR XBP1 act
FC(F)(F)c1ccc(NC(=S)NC2CCCCC2)cc1	88*	8	0	2
CN(C1=C(NC(=O)c2ccccc2)C(=O)c2ccccc2C1=O)C1CCS(=O)(=O)C1 (stereo not drawn)	107*	-7	-1	-4
Cc1cccc2c1c1ccc3c(c1n2C)C(=O)C=CC3=O	78*	.	.	.
COc1ccc(-c2cc(C(=O)N3CC4(C)CC3CC(C)(C)C4)no2)cc1OC (stereo not drawn)	73*	0	0	-1
O=C(COc1ccccc1)N(Cc1ccco1)c1ccc(O)cc1	26	2	-1	-2
CC(=O)CSc1nnc2c3ccccc3nc(C(C)(C)C)n12	16	-1	-1	-1
COc1ccc(C2=NOC(C(=O)NCc3cccnc3)C2)cc1 (stereo not drawn)	.	2	0	-4
CC(C)c1ccc(NC(=O)CN2C(=O)NC3(CCCCCCC3)C2=O)cc1	.	0	0	4
COC(=O)c1cc(S(=O)(=O)NCc2cccs2)c[nH]1	.	1	0	-3
CC1CCc2nc(NC(=O)CN3CCN(Cc4ccc5c(c4)OCO5)CC3)sc2C1 (stereo not drawn)	82*	-1	0	-2
Cc1cc(NC(=O)CSc2nc(C3CCCCC3)nc3ccccc23)no1	35	-3	0	-2
O=C(NCC1CCCO1)/C(=C/c1ccccc1F)NC(=O)c1ccccc1 (stereo not drawn)	.	2	-1	-3
CCc1ccccc1OCC(=O)NCC1COc2ccccc2O1 (stereo not drawn)	.	-1	-1	-2
Cc1ccc(-c2nnc(SCc3ccccc3F)o2)cc1	75*	1	-2	-1
O=C(CSc1nc2ccccc2c(=O)n1Cc1ccc(Cl)cc1)NCc1cccs1	73*	0	0	-3
N#CC1CC(c2ccccc2)Nc2cc(Cl)ccc2N1 (stereo not drawn)	-11	6	-1	10
CC(Oc1ccccc1Cl)C(=O)Nc1ccc(S(=O)(=O)Nc2nccs2)cc1 (stereo not drawn)	.	-1	1	-1
CCc1cc2ccc(C)cc2nc1SCC(=O)Nc1c[nH]c(=O)[nH]c1=O	31	0	0	1
CCCCCCCCCCCCN1[C@@H](CC(=O)O)c2cc(F)ccc2S1(=O)=O	.	2	0	1
CCOCCCNC(=O)C1(O)c2ccccc2NC(=O)N1c1ccc(Cl)c(Cl)c1 (stereo not drawn)	.	1	1	0
CC(C)c1ccc(S(=O)(=O)N2CCN(CC(=O)c3ccc(O)c(O)c3)CC2)cc1	.	19	1	19
CC1CCN(C(=O)C(C)NCc2ccc(F)cc2)CC1 (stereo not drawn)	.	0	0	0
N.N.N.N.N.N.N.N.N.N.N.N.N.N.O.O.[Cl-].[Cl-].[Cl-].[Cl-].[Cl-].[Cl-].[Ru+4].[Ru+5].[Ru+5]	-15	.	.	.
O=C(Nc1cccc(S(=O)(=O)NC2=NCCC2)c1)c1cc(Cl)ccc1[N+](=O)[O-]	.	1	1	2
Nc1ccc(Oc2cccc(Oc3ccc(N)cc3)c2)cc1	88*	-8	0	-4
SMILES	CHOP inhibitor	CHOP UPR activ	Bfl-1 A1 inh	UPR XBP1 act
CCOc1cc(C)c(S(=O)(=O)Nc2ccc(F)cc2)cc1C	81*	0	0	-2
CCCN(CCC)C(=O)CC(c1ccccc1)c1cc(Br)ccc1O (stereo not drawn)	92*	-1	0	0
C/C(=N\NC(=O)c1cc(C)nc2ccccc12)c1ccccn1	.	85*	-3	5
Cn1c(SCC(=O)NNC(=O)Nc2ccc(Cl)cc2)nnc1-c1ccccc1	-1	2	0	-2
COc1ccc(CCN(C(=O)C(F)(F)F)C(C(=O)NC2CCCCC2)c2ccc(C)s2)cc1 (stereo not drawn)	87*	-3	0	0
S=c1[nH]nc(-c2cccs2)n1/N=C/c1cn(-c2ccccc2)nc1-c1cccs1	79*	10	-4	6
Cc1cc(N2CCC(C)CC2)nc2cccc(O)c12	82*	1	0	0
CC(=C/c1ccc(C(C)C)cc1)/C=N/NC(=O)Cn1nc(C)cc1C	66	3	0	-2
CSc1nnc2n(-c3ccc(C)cc3)c(=O)c3c4c(sc3n12)COC(C(C)C)C4 (stereo not drawn)	81*	3	2	6
COc1ccccc1NC(=O)C(C)Sc1nc2ccccc2c(=O)n1CC1CCCO1 (stereo not drawn)	.	-1	0	6
O=S(=O)(Cc1ccccc1)N1CCN(Cc2ccc(F)cc2Cl)CC1	.	1	1	-3
OC(COC(c1ccc(Cl)cc1)c1ccc(Cl)cc1)CN1CCN(c2ccccn2)CC1 (stereo not drawn)	91*	-2	-1	-2
